According to ChEMBL document CHEMBL4049423, “Discovery of Novel 1,4-Diacylpiperazines as Selective and Cell-Active eIF4A3 Inhibitors” (J Med Chem, 2017):
The source made the active and inactive calls. The rule behind the calls is not given here.

Assays:
[1] = molecular target: T1, Eukaryotic initiation factor 4A-III (Homo sapiens, UniProt P38919); assay: Inhibition of MLN51-induced full-length human recombinant His6-tagged eIF4A3 RNA dependent ATPase activity expressed in Escherichia coli BL21(DE3) using single stranded poly(U) RNA as substrate after 30 mins by ADP-Glo luminescence assay
Summary of the method: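 ADP-Glo luminescence read-out with 150 nM eIF4A3 plus an equimolar amount of MLN51. Substrates were 35 μM ATP and 1.5 μg/mL poly(U), both at Km. Buffer: 20 mM Tris-HCl pH 7.5, 2.5 mM MgCl2, 100 mM KCl, 1 mM DTT, 0.01% Tween20. Enzyme was added last to start the reaction, then incubated 30 min at room temperature. No-enzyme wells were taken as 100% inhibition and the complete reaction as 0%.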

[2] = molecular target: T1, Eukaryotic initiation factor 4A-III; assay: Inhibition of eIF4A3 (unknown origin) expressed in HEK293T cells assessed as NMD suppression at 3 uM after 6 hrs by luciferase reporter gene assay relative to control; type: cell-based
Summary of the method: (§1)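 HEK293T cells were co-transfected (Lipofectamine LTX) with the pGL4.12 SV40-Luc2CP-BGG NMD reporter and a pRL-TK renilla control. After 24 h of transfection, cells were treated with compound for 6 h. Firefly/renilla luciferase ratio was measured by dual-luciferase assay and normalized to DMSO-treated cells, n = 2.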

[3] = molecular target: T1, Eukaryotic initiation factor 4A-III; assay: Inhibition of eIF4A3 (unknown origin) expressed in HEK293T cells assessed as NMD suppression at 10 uM after 6 hrs by luciferase reporter gene assay relative to control; type: cell-based; summary of the method: as §1
[4] = molecular target: T1, Eukaryotic initiation factor 4A-III; assay: Binding affinity to full-length human recombinant His6-tagged eIF4A3 expressed in Escherichia coli BL21(DE3) by surface plasmon resonance assay
Summary of the method: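 eIF4A3 immobilized on CM7 chip by amine coupling (5000–10 000 RU) in HBS-P+ with 1 mM DTT. Binding run at 25 °C in 20 mM Tris-HCl pH 8.0, 150 mM NaCl, 0.2 mM TCEP, 0.02% P20, 1−2% DMSO. Compound injected at 6−12 concentrations for 60−120 s at 50 μL/min, dissociation followed 120−1200 s. Sensorgrams double-referenced, globally fitted to 1:1 model.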

[5] = molecular target: T1, Eukaryotic initiation factor 4A-III; assay: Binding affinity to full-length human recombinant His6-tagged eIF4A3 expressed in Escherichia coli BL21(DE3) assessed as dissociation rate constant by surface plasmon resonance assay
Summary of the method: (§2)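 eIF4A3 amine-coupled to a CM7 sensor chip (5000–10 000 RU) in HBS-P+ with 1 mM DTT. Binding was run at 25 °C in 20 mM Tris-HCl pH 8.0, 150 mM NaCl, 0.2 mM TCEP, 0.02% P20 and 1–2% DMSO. Compound series of 6–12 concentrations were injected for 60–120 s at 50 μL/min, with dissociation followed for 120–1200 s. Sensorgrams were double-referenced and globally fitted to a 1:1 model.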

[6] = molecular target: T1, Eukaryotic initiation factor 4A-III; assay: Binding affinity to full-length human recombinant His6-tagged eIF4A3 expressed in Escherichia coli BL21(DE3) assessed as association rate constant by surface plasmon resonance assay; summary of the method: as §2
[7] = molecular target: T1, Eukaryotic initiation factor 4A-III; assay: Binding affinity to full-length human recombinant His6-tagged eIF4A3 expressed in Escherichia coli BL21(DE3) assessed as dissociation half life by surface plasmon resonance assay; summary of the method: as §2

T1 sequence (P38919 whole entry): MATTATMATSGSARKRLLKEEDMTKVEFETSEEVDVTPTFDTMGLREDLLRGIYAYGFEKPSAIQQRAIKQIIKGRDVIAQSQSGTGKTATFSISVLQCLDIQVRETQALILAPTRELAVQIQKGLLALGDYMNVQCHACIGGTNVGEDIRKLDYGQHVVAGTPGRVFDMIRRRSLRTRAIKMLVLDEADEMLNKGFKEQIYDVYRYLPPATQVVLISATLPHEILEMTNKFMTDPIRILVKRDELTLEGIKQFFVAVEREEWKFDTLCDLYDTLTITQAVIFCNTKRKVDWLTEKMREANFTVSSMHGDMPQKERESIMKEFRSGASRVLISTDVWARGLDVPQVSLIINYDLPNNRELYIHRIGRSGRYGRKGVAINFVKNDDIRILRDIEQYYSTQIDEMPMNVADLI

## O=C(c1cnc(-c2ccccc2)o1)N1CCN(C(=O)c2ccccc2Cl)C(c2ccc(Cl)cc2)C1 (configuration not stated)
[1]
  IC50: > 100000 nM

## Cc1c(C(=O)N2CCN(C(=O)c3ccc(Br)cc3)[C@H](c3ccc(Cl)cc3)C2)cnn1-c1cccc(C#N)c1
[2]
  fold change (FC): 1.1
[1]
  IC50: > 100000 nM
[3]
  fold change (FC): 1.34

## O=C(c1ccn(-c2ccccc2)n1)N1CCN(C(=O)c2ccc(Cl)cc2)C(c2ccc(Cl)cc2)C1 (configuration not stated)
[1]
  IC50: > 100000 nM

## O=C(c1cnn2cc(Br)ccc12)N1CCN(C(=O)c2ccc(Br)cc2)[C@H](c2ccc(Cl)cc2)C1
[4]
  Kd: 16000 nM
[5]
  K: 2.4 ×10⁻² /s
[1]
  IC50: 60000 nM
[6]
  K: 1.5 ×10³ /M/s
[7]
  T1/2: 0.477 min

## O=C(c1cnc(-c2ccccc2)o1)N1CCN(C(=O)c2ccc(Cl)cc2)C(c2cccc(Cl)c2)C1 (configuration not stated)
[1]
  IC50: > 100000 nM

## O=C(c1cnc(-c2ccccc2)o1)N1CCN(C(=O)c2cccc(Cl)c2)C(c2ccc(Cl)cc2)C1 (configuration not stated)
[1]
  IC50: > 100000 nM

## N#Cc1ccc2c(C(=O)N3CCN(C(=O)c4ccc(Br)cc4)C(c4ccc(Cl)cc4)C3)cnn2c1 (configuration not stated)
[1]
  IC50: 9000 nM

## O=C(c1cnn2cccc(Br)c12)N1CCN(C(=O)c2ccc(Cl)cc2)C(c2ccc(Cl)cc2)C1 (configuration not stated)
[1]
  IC50: 8900 nM

## O=C(c1cnn2cc(Br)ccc12)N1CCN(C(=O)c2ccc(Br)cc2)[C@@H](c2ccc(Cl)cc2)C1
[4]
  Kd: 57 nM
[5]
  K: 1.6 ×10⁻³ /s
[1]
  IC50: 200 nM
[6]
  K: 2.8 ×10⁴ /M/s
[7]
  T1/2: 7.3 min

## O=C(c1ccc(Cl)cc1)N1CCN(Cc2cnc(-c3ccccc3)o2)CC1c1ccc(Cl)cc1 (configuration not stated)
[1]
  IC50: > 100000 nM

## O=C(c1ncc(-c2ccccc2)o1)N1CCN(C(=O)c2ccc(Cl)cc2)C(c2ccc(Cl)cc2)C1 (configuration not stated)
[1]
  IC50: > 100000 nM

## N#Cc1ccnc(-c2ncc(C(=O)N3CCN(C(=O)c4ccc(Br)cc4)C(c4ccc(Cl)cc4)C3)o2)c1 (configuration not stated)
[2]
  NMD suppression activity (qualitative): Active
[1]
  IC50: 390 nM
[3]
  fold change (FC): 1.8

## O=C(c1cnn2cc(Br)ccc12)N1CCN(C(=O)c2ccc(Cl)cc2)C(c2ccc(Cl)cc2)C1 (configuration not stated)
[1]
  IC50: 720 nM

## O=C(c1cnc(-c2ccccc2)o1)N1CCN(C(=O)c2ccccc2)C(c2ccc(Cl)cc2)C1 (configuration not stated)
[1]
  IC50: 11000 nM

## N#Cc1ccccc1-c1ncc(C(=O)N2CCN(C(=O)c3ccc(Cl)cc3)C(c3ccc(Cl)cc3)C2)o1 (configuration not stated)
[1]
  IC50: 2100 nM

## N#Cc1cccc(-c2ncc(C(=O)N3CCN(C(=O)c4ccc(Br)cc4)C(c4ccc(Cl)cc4)C3)o2)c1 (configuration not stated)
[2]
  NMD suppression activity (qualitative): Active
[1]
  IC50: 360 nM
[3]
  fold change (FC): 1.8

## O=C(c1cnn2c(Br)cccc12)N1CCN(C(=O)c2ccc(Cl)cc2)C(c2ccc(Cl)cc2)C1 (configuration not stated)
[1]
  IC50: 1900 nM

## O=C(c1cnn(-c2ccccc2)c1)N1CCN(C(=O)c2ccc(Cl)cc2)C(c2ccc(Cl)cc2)C1 (configuration not stated)
[1]
  IC50: 2400 nM

## O=C(c1cnc(-c2ccccc2)o1)N1CCN(C(=O)c2ccc(Cl)cc2)C(c2ccc(Cl)cc2)C1 (configuration not stated)
[1]
  IC50: 2200 nM

## O=C(c1cnc(-c2ccccc2)o1)N1CCN(C(=O)c2ccc(Cl)cc2)C(c2ccccc2Cl)C1 (configuration not stated)
[1]
  IC50: > 100000 nM

## O=C(c1cnn2ccc(Br)cc12)N1CCN(C(=O)c2ccc(Cl)cc2)C(c2ccc(Cl)cc2)C1 (configuration not stated)
[1]
  IC50: 830 nM

## O=C(c1coc(-c2ccccc2)n1)N1CCN(C(=O)c2ccc(Cl)cc2)C(c2ccc(Cl)cc2)C1 (configuration not stated)
[1]
  IC50: 69000 nM

## O=C(c1cnc(-c2ccccc2)o1)N1CCN(C(=O)c2ccc(Br)cc2)C(c2ccc(Cl)cc2)C1 (configuration not stated)
[1]
  IC50: 660 nM

## O=C(c1cnc(-c2ccccc2)o1)N1CCN(Cc2ccc(Cl)cc2)C(c2ccc(Cl)cc2)C1 (configuration not stated)
[1]
  IC50: > 100000 nM

## O=C(c1c[nH]c2ccccc12)N1CCN(C(=O)c2ccc(Cl)cc2)C(c2ccc(Cl)cc2)C1 (configuration not stated)
[1]
  IC50: 2300 nM

## Cc1c(C(=O)N2CCN(C(=O)c3ccc(Cl)cc3)C(c3ccc(Cl)cc3)C2)cnn1-c1ccccc1 (configuration not stated)
[1]
  IC50: 1600 nM

## C[C@H]1C[C@@]2(O[C@H]3C[C@H]4[C@@H]5CC[C@H]6C[C@H](O)CC[C@]6(C)[C@H]5[C@@H](O)C[C@]4(C)[C@H]3[C@@]2(C)O)OC1(C)C
[4]
  Activity: Dose-dependent effect

## O=C(c1cnn2cc(Br)ccc12)N1CCN(C(=O)c2ccc(Br)cc2)C(c2ccc(Cl)cc2)C1 (configuration not stated)
[2]
  NMD suppression activity (qualitative): Active
[1]
  IC50: 420 nM
[3]
  fold change (FC): 1.9

## N#Cc1cccc(-c2ncc(C(=O)N3CCN(C(=O)c4ccc(Cl)cc4)C(c4ccc(Cl)cc4)C3)o2)c1 (configuration not stated)
[1]
  IC50: 600 nM

## O=C(c1cnc(-c2ccccc2)o1)N1CCCN(C(=O)c2ccc(Cl)cc2)C(c2ccc(Cl)cc2)C1 (configuration not stated)
[1]
  IC50: > 100000 nM

## O=C(c1cnc(-c2ccccc2)o1)N1CCN(C(=O)c2ccc(Cl)cc2)C(C2CCCCC2)C1 (configuration not stated)
[1]
  IC50: > 100000 nM

## O=C1C(c2ccc(Cl)cc2)N(C(=O)c2ccc(Cl)cc2)CCN1Cc1cnc(-c2ccccc2)o1 (configuration not stated)
[1]
  IC50: > 100000 nM

## O=C(c1n[nH]c2ccccc12)N1CCN(C(=O)c2ccc(Cl)cc2)C(c2ccc(Cl)cc2)C1 (configuration not stated)
[1]
  IC50: 62000 nM

## O=C(c1cnn2ccccc12)N1CCN(C(=O)c2ccc(Cl)cc2)C(c2ccc(Cl)cc2)C1 (configuration not stated)
[1]
  IC50: 1100 nM

## N#Cc1ccc(-c2ncc(C(=O)N3CCN(C(=O)c4ccc(Cl)cc4)C(c4ccc(Cl)cc4)C3)o2)cc1 (configuration not stated)
[1]
  IC50: 8400 nM

## COc1ccc2c(C(=O)N3CCN(C(=O)c4ccc(Br)cc4)C(c4ccc(Cl)cc4)C3)cnn2c1 (configuration not stated)
[2]
  NMD suppression activity (qualitative): Active
[1]
  IC50: 920 nM
[3]
  fold change (FC): 1.7

## Cc1c(C(=O)N2CCN(C(=O)c3ccc(Br)cc3)C(c3ccc(Cl)cc3)C2)cnn1-c1cccc(C#N)c1 (configuration not stated)
[2]
  NMD suppression activity (qualitative): Active
[1]
  IC50: 580 nM
[3]
  fold change (FC): 2.3
